Measurements: ChEMBL document CHEMBL5724801, “EUbOPEN Chemogenomics Library - Multiplex” (2024)
Where “and” joins values, the source holds several entries; their conditions need not be identical. Equal entries are not always repeated.

Test system: Fibroblast
Assay: Multiplex assay against human fibroblast
Format: toxicity, cell-based
Method in brief: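 Imaging took place on a CQ1 microscope at 37°C and 5% CO2 once compound had been added to live cells stained at seeding with Hoechst33342, BioTracker Green Microtubule Cytoskeleton Dye, MitoTracker Red and Annexin V Alexa Fluor 680. CellPathfinder machine-learning gating classed cells as Hoechst high-intensity objects or normal cells, classed normal cells as having healthy, pyknosed or fragmented nuclei, and classed pyknosed cells as mitotic or apoptotic. Tubulin, mitochondrial-mass and membrane-permeability phenotypes are per cents of the healthy-nucleus cells.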

[1] = 12 h, 1 µM, compound concentration 1 uM
[2] = 12 h, 10 µM, compound concentration 10 uM
[3] = 24 h, 1 µM, compound concentration 1 uM
[4] = 24 h, 10 µM, compound concentration 10 uM
[5] = 48 h, 1 µM, compound concentration 1 uM
[6] = 48 h, 10 µM, compound concentration 10 uM

With `Cc1ccc(-c2c(C(=O)CF)n(CCCO)c3ncnc(N)c23)cc1` the “Population Apoptotic (%)” value [1] was 36% and 12.9%, the “Population Fragmented Nuclei (%)” value [1] was 17.65% and 9.49% and the “Population Healthy Nuclei (%)” value [1] was 63.97% and 78.26%. For the same molecule, the “Population Hoechst High Intensity Objects (%)” value [1] was 0%, the “Population Membrane Permeable-Phenotype (%)” value [1] was 1.15% and 2.53% and the “Population Mitochondria Different-Phenotype (%)” value [1] was 9.2% and 6.06%. The “Population Mitotic Cells (%)” value [1] was 64% and 87.1%, the “Population Normal (%)” value [1] was 100% and the “Population Pyknosed Nuclei (%)” value [1] was 18.38% and 12.25%. The “Population Tubulin-Different-Phenotype (%)” value [1] was 13.79% and 12.12%, the “Total Cell Count” value [1] was 136 and 253 and the “Population Apoptotic (%)” value [2] was 6.98% and 18.18%. The “Population Fragmented Nuclei (%)” value [2] was 10.16% and 6%, the “Population Healthy Nuclei (%)” value [2] was 66.84% and 77.5% and the “Population Hoechst High Intensity Objects (%)” value [2] was 0%. For the same molecule, the “Population Membrane Permeable-Phenotype (%)” value [2] was 4% and 4.52%, the “Population Mitochondria Different-Phenotype (%)” value [2] was 8% and 11.61% and the “Population Mitotic Cells (%)” value [2] was 93.02% and 81.82%. The “Population Normal (%)” value [2] was 100%, the “Population Pyknosed Nuclei (%)” value [2] was 22.99% and 16.5% and the “Population Tubulin-Different-Phenotype (%)” value [2] was 19.2% and 29.03%. The “Total Cell Count” value [2] was 187 and 200, the “Population Apoptotic (%)” value [3] was 12.12% and 12% and the “Population Healthy Nuclei (%)” value [3] was 62.58% and 87.98%. For the same molecule, the “Population Hoechst High Intensity Objects (%)” value [3] was 0%, the “Population Membrane Permeable-Phenotype (%)” value [3] was 6.86% and 1.32% and the “Population Mitochondria Different-Phenotype (%)” value [3] was 2.94% and 5.29%. For the same molecule, the “Population Mitotic Cells (%)” value [3] was 87.88% and 88%, the “Population Normal (%)” value [3] was 100% and the “Population Pyknosed Nuclei (%)” value [3] was 20.25% and 9.69%. For the same molecule, the “Population Tubulin-Different-Phenotype (%)” value [3] was 14.71% and 10.57%, the “Total Cell Count” value [3] was 163 and 258 and the “Population Apoptotic (%)” value [4] was 9.3% and 10%. The “Population Fragmented Nuclei (%)” value [4] was 8.8% and 4.95%, the “Population Healthy Nuclei (%)” value [4] was 71.3% and 85.15% and the “Population Hoechst High Intensity Objects (%)” value [4] was 0%. The “Population Membrane Permeable-Phenotype (%)” value [4] was 8.44% and 2.33%, the “Population Mitochondria Different-Phenotype (%)” value [4] was 4.55% and 5.81% and the “Population Mitotic Cells (%)” value [4] was 90.7% and 90%. For the same molecule, the “Population Normal (%)” value [4] was 100%, the “Population Pyknosed Nuclei (%)” value [4] was 19.91% and 9.9% and the “Population Tubulin-Different-Phenotype (%)” value [4] was 23.38% and 29.07%. The “Total Cell Count” value [4] was 216 and 202, the “Population Apoptotic (%)” value [5] was 26.67% and 20% and the “Population Healthy Nuclei (%)” value [5] was 73.05% and 89.29%. The “Population Hoechst High Intensity Objects (%)” value [5] was 0%, the “Population Membrane Permeable-Phenotype (%)” value [5] was 1.64% and 1.78% and the “Population Mitotic Cells (%)” value [5] was 73.33% and 80%. The “Population Normal (%)” value [5] was 100%, the “Population Pyknosed Nuclei (%)” value [5] was 8.98% and 7.94% and the “Population Tubulin-Different-Phenotype (%)” value [5] was 7.38% and 16.44%. The “Total Cell Count” value [5] was 167 and 252, the “Population Apoptotic (%)” value [6] was 9.09% and 27.27% and the “Population Fragmented Nuclei (%)” value [6] was 7.76% and 9.13%. For the same molecule, the “Population Healthy Nuclei (%)” value [6] was 87.21% and 80.29%, the “Population Hoechst High Intensity Objects (%)” value [6] was 0% and the “Population Membrane Permeable-Phenotype (%)” value [6] was 1.57% and 0.6%. For the same molecule, the “Population Mitochondria Different-Phenotype (%)” value [6] was 8.9% and 2.4%, the “Population Mitotic Cells (%)” value [6] was 90.91% and 72.73% and the “Population Normal (%)” value [6] was 100%. For the same molecule, the “Population Pyknosed Nuclei (%)” value [6] was 5.02% and 10.58%, the “Population Tubulin-Different-Phenotype (%)” value [6] was 9.42% and 27.54% and the “Total Cell Count” value [6] was 219 and 208.
`C=CC(=O)N1CCC[C@@H](n2nc(C(=O)Nc3ccc(CC(=O)N(C)C)c(C)c3C)c3c(N)ncnc32)C1` was tested, and the “Population Fragmented Nuclei (%)” value [1] was 10.1% and 3.17%, the “Population Healthy Nuclei (%)” value [1] was 56.73% and 73.02% and the “Population Hoechst High Intensity Objects (%)” value [1] was 0%. For the same molecule, the “Population Membrane Permeable-Phenotype (%)” value [1] was 1.69% and 0.72%, the “Population Mitochondria Different-Phenotype (%)” value [1] was 9.32% and 5.8% and the “Population Mitotic Cells (%)” value [1] was 97.1% and 80%. The “Population Normal (%)” value [1] was 100%, the “Population Pyknosed Nuclei (%)” value [1] was 33.17% and 23.81% and the “Population Tubulin-Different-Phenotype (%)” value [1] was 14.41% and 5.8%. The “Total Cell Count” value [1] was 208 and 189, the “Population Apoptotic (%)” value [2] was 5.56% and 8.57% and the “Population Fragmented Nuclei (%)” value [2] was 8.2% and 7.93%. The “Population Healthy Nuclei (%)” value [2] was 62.3% and 70.73%, the “Population Hoechst High Intensity Objects (%)” value [2] was 0% and the “Population Membrane Permeable-Phenotype (%)” value [2] was 9.65% and 7.76%. The “Population Mitochondria Different-Phenotype (%)” value [2] was 11.4% and 13.79%, the “Population Mitotic Cells (%)” value [2] was 94.44% and 91.43% and the “Population Normal (%)” value [2] was 100%. For the same molecule, the “Population Pyknosed Nuclei (%)” value [2] was 29.51% and 21.34%, the “Population Tubulin-Different-Phenotype (%)” value [2] was 21.93% and 32.76% and the “Total Cell Count” value [2] was 183 and 164. The “Population Apoptotic (%)” value [3] was 18.18% and 16.67%, the “Population Fragmented Nuclei (%)” value [3] was 12.88% and 6.53% and the “Population Healthy Nuclei (%)” value [3] was 68.24% and 78.39%. For the same molecule, the “Population Hoechst High Intensity Objects (%)” value [3] was 0%, the “Population Membrane Permeable-Phenotype (%)” value [3] was 3.77% and 2.56% and the “Population Mitochondria Different-Phenotype (%)” value [3] was 7.55% and 8.33%. For the same molecule, the “Population Mitotic Cells (%)” value [3] was 81.82% and 83.33%, the “Population Normal (%)” value [3] was 100% and the “Population Pyknosed Nuclei (%)” value [3] was 18.88% and 15.08%. For the same molecule, the “Population Tubulin-Different-Phenotype (%)” value [3] was 13.21% and 10.26%, the “Total Cell Count” value [3] was 233 and 199 and the “Population Fragmented Nuclei (%)” value [4] was 12.56% and 7.73%. For the same molecule, the “Population Healthy Nuclei (%)” value [4] was 67.34% and 70.72%, the “Population Hoechst High Intensity Objects (%)” value [4] was 0% and the “Population Membrane Permeable-Phenotype (%)” value [4] was 8.96% and 3.12%. The “Population Mitochondria Different-Phenotype (%)” value [4] was 9.7% and 14.06%, the “Population Mitotic Cells (%)” value [4] was 95% and 84.62% and the “Population Normal (%)” value [4] was 100%. The “Population Pyknosed Nuclei (%)” value [4] was 20.1% and 21.55%, the “Population Tubulin-Different-Phenotype (%)” value [4] was 23.13% and 33.59% and the “Total Cell Count” value [4] was 199 and 181. The “Population Apoptotic (%)” value [5] was 13.79% and 22.22%, the “Population Fragmented Nuclei (%)” value [5] was 7.48% and 7.76% and the “Population Healthy Nuclei (%)” value [5] was 81.1% and 84.02%. The “Population Hoechst High Intensity Objects (%)” value [5] was 0%, the “Population Membrane Permeable-Phenotype (%)” value [5] was 0.97% and 1.63% and the “Population Mitotic Cells (%)” value [5] was 86.21% and 77.78%. The “Population Normal (%)” value [5] was 100%, the “Population Pyknosed Nuclei (%)” value [5] was 11.42% and 8.22% and the “Population Tubulin-Different-Phenotype (%)” value [5] was 5.34% and 12.5%. For the same molecule, the “Total Cell Count” value [5] was 254 and 219, the “Population Apoptotic (%)” value [6] was 22.22% and 18.75% and the “Population Fragmented Nuclei (%)” value [6] was 7.14% and 11.46%. The “Population Healthy Nuclei (%)” value [6] was 84.29% and 80.21%, the “Population Hoechst High Intensity Objects (%)” value [6] was 0% and the “Population Membrane Permeable-Phenotype (%)” value [6] was 3.39% and 5.84%. The “Population Mitochondria Different-Phenotype (%)” value [6] was 12.99% and 3.9%, the “Population Mitotic Cells (%)” value [6] was 77.78% and 81.25% and the “Population Normal (%)” value [6] was 100%. For the same molecule, the “Population Pyknosed Nuclei (%)” value [6] was 8.57% and 8.33%, the “Population Tubulin-Different-Phenotype (%)” value [6] was 19.21% and 29.22% and the “Total Cell Count” value [6] was 210 and 192.
